Screening data as filed in PubChem BioAssay.
Bcl-B Bim block = inhibitors of Bim-Bcl-B binding, primary screen, biochemical, multiplexed, human Bcl-2 family | Bcl-2-like protein 10 (Homo sapiens), Q9HD36 | bead-based flow cytometry, Bim peptide-Bcl-B binding | inhibition, % at 10 µM | 190,000 tested, 0.073% active | AID 951, 2007;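 further: 0% = tracer peptide without compound and 100% = reference inhibitor peptide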
Target sequence (Q9HD36 whole entry, looked up): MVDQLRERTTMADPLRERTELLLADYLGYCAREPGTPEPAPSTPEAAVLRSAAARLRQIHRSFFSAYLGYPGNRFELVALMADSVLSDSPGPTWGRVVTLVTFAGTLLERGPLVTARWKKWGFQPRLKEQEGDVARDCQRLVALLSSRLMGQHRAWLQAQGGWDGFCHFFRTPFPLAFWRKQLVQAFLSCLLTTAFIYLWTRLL
Bcl-2 Bim block = inhibitors of Bim-Bcl-2 binding, primary screen, biochemical, multiplexed, human Bcl-2 family. Apoptosis regulator Bcl-2 (Homo sapiens), P10415. Bead-based flow cytometry, Bim peptide-Bcl-2 binding. inhibition, % at 10 µM. 190,000 tested, 0.06% active; in the data active means inhibition above about 40%;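 further: 0% = no compound wells with probe peptide and 100% = reference peptide inhibitor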
Bcl-W Bim block = inhibitors of Bim binding to Bcl-W, primary screen, biochemical, multiplexed, bead-based flow cytometry. Bim peptide-Bcl-W binding. inhibition, % at 10 µM. 190,000 tested, 0.02% active. AID 952, 2007;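 further: 0% = bound tracer without compound and 100% = peptide blocker; higher means less fluorescent Bim peptide bound to Bcl-W beads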
Bim-Bfl-1 = inhibitors of Bim binding to Bfl-1, primary screen, biochemical, multiplexed, bead-based flow cytometry; Bim-Bfl-1 binding inhibition; 190,000 tested, 0.12% active; Bcl-2-related protein A1 (Homo sapiens), Q16548; inhibition, % at 10 µM;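 further: 0% = wells without compound plus tracer and 100% = blocker peptide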
Bcl-XL Bim block = inhibitors of Bim-Bcl-XL binding, primary screen, biochemical, multiplexed, bead flow cytometry, human Bcl-XL; 190,000 tested, 0.04% active; inhibition, % at 10 µM; Bcl-2-like protein 1 (Homo sapiens), Q07817; Bim peptide-Bcl-XL binding, fluorescence
Target sequence (Q07817 whole entry, looked up): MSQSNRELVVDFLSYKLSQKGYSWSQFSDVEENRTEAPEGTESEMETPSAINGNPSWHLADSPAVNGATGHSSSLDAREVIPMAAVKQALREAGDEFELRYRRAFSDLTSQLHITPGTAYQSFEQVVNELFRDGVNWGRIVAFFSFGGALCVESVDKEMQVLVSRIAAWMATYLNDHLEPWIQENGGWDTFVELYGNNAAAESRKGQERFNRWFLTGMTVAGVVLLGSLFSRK
Calb biofilm kill = clotrimazole potentiators killing C. albicans biofilm, primary screen, 4-compound mixtures; C. albicans biofilm persisters + clotrimazole, fluorescence viability; primary screen in compound mixtures of four per well; inhibition, % at 7.6 µM; 120,000 tested, 0.02% active;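 active means inhibition above 30.3% in the primary screen of four-compound pools, then above 30% when the compound was retested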;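 further: compounds exposed to preformed 24 h biofilms for 48 h; 0% = untreated biofilm control and 100% = clotrimazole plus chlorhexidine kill blank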
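Test system: C. albicans CAF4-2 wild-type biofilms; buffer or medium: RPMI/MOPS medium, pH 7.0; schedule: 24 h biofilm formation, then 48 h compound exposure, 37 °C; detection: Alamar Blue fluorescence; measure: percent inhibition of biofilm viability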
* marks the source's active call; other numbers are inactive results; / = not tested or not shown. This is a sample that favours compounds with a hit; in the whole collection about 0.17% have one here. Unless noted, no stated cut-off is given here; in the data, active means inhibition above about 40%.

SMILES | Bcl-B Bim block | Bcl-2 Bim block | Bcl-W Bim block | Bim-Bfl-1 | Bcl-XL Bim block | Calb biofilm kill
Cc1nc(=S)c2ccccc2[nH]1 | 85* | 87* | 11 | 68* | 15 | /
Cc1ccc(-n2ccc(=O)c(-c3ccnc(SCc4cccc(Cl)c4)n3)n2)cc1 | 74* | 79* | 15 | 56* | 12 | /
Cc1cccn2c(CNCC3(c4ccccc4)CCCC3)c(C(=O)N3CCOCC3)nc12 | -3 | 0 | -2 | -5 | -4 | 17
Cc1cccc(N=Cc2cc3c(cc2[N+](=O)[O-])OCO3)c1 | -1 | 0 | 0 | 2 | 0 | /
Nc1c(C(=O)NCC2CCCO2)sc2nc3c(c(-c4ccco4)c12)CC/C3=C\c1ccco1 (stereo unspecified) | 52* | 65* | 33 | 38 | 37 | 10
O=S1(=O)N=C(N(CCO)/N=C/c2ccncc2)c2ccccc21 | 23 | 12 | 30 | 7 | 40* | 11
CC1CCCN(S(=O)(=O)c2ccc(S(=O)(=O)N3CCC4(CC3)OCCO4)cc2)C1 (stereo unspecified) | -4 | 0 | -1 | 0 | -3 | 13
CCCCCNC(=O)C(=O)C1C(=O)Nc2ccccc21 (stereo unspecified) | / | / | / | / | / | 17
CCOC(=O)c1c(NC(=O)C2CCCO2)sc2c1CCC2 (stereo unspecified) | -9 | -8 | -1 | -12 | -8 | /
O=C(/C=C/c1cccs1)NC(=S)Nc1ccccc1 | 1 | -3 | 0 | -7 | 0 | 11
CCN(CC)C(=O)C(=O)N/N=C/c1cccc(Br)c1 | -1 | -2 | -1 | -2 | -1 | /
COC(=O)c1c(C(=O)OC)c2cccc3cc(-c4ccccc4)c4ccc1c4n32 | -8 | 15 | 34 | 44* | 4 | /
CC(C)(C#CCN1CCCCC1)OCCOC(c1ccccc1)c1ccccc1 | -10 | -4 | -7 | -17 | -9 | 8
Cc1cc2nc(/C(C#N)=C/c3ccncc3)[nH]c2cc1C | 34 | 44* | 47* | 38 | 39 | 11
Cc1ccc(C)n1-c1ccc(N2CCOCC2)cc1 | 40* | 7 | 3 | 6 | 2 | /
c1ccc(-c2cn(-c3ccccc3)c3[n+]2CCS3)cc1 | -3 | 0 | 0 | 3 | -1 | 9
CC(CCc1ccccc1)NC(=O)C1CCN(S(=O)(=O)N2CCCCC2)CC1 (stereo unspecified) | 25 | 28 | 25 | 38 | 41* | /
CCCn1c(C)cc(-c2csc(N)n2)c1C | 46* | 27 | 25 | 30 | 15 | /
CC(C)Oc1ccc(CCc2n[nH]c(=S)n2-c2ccccc2)cc1 | -12 | 2 | 4 | 4 | 0 | 14
CN(CCCOc1ccccc1Br)Cc1ccccc1 | 108* | 91* | 98* | 99* | 102* | 8
CC(C)c1ccc(S(=O)(=O)/N=C2/C=CC(=O)c3ccccc32)cc1 | -16 | 6 | 9 | 42* | 1 | 14
CCC(/C=C1\Sc2ccc(OC)cc2N1CC)=C\c1sc2ccc(OC)cc2[n+]1CCCS(=O)(=O)[O-] | 4 | 5 | 1 | -1 | 3 | 14
Cc1ccc(NC(=S)N2CCn3cccc3C2c2cccnc2)cc1 (stereo unspecified) | 18 | -1 | -1 | -1 | -4 | 17
CC(C)c1ccc(C2CC(c3ccc(Br)cc3)=NN2C(N)=S)cc1 (stereo unspecified) | 66* | -1 | -3 | -2 | -3 | 5
Cc1ccc(Cl)c(OCCCN(C)Cc2ccccc2)c1 | / | / | / | / | / | 16
CCN(CC)c1ccc2c(c1)CCCN2 | 28 | 41* | 49* | 62* | 15 | /
O=C(CCl)Nc1cccc2ncccc12 | 57* | 25 | 25 | 21 | 34 | 27
